Data set [1] concerns PANC-1. As to the kind of experiment: Cytotoxicity against human PANC1 cells after 5 to 7 days. The class given is functional, cell-based. Put shortly: (§1)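 U87 or Panc-1 cells were seeded at 5000 per well in DMEM/10% FCS and grown 24 h. Cells were then exposed to 6.25-100 µM in medium with 0.1% DMSO, or to vehicle. After 5-7 days cells were counted directly and IC50 was read from growth curves (2 independent experiments, n = 8, mean ± SD).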

Data set [2] is described as follows: Cytotoxicity against human U87 cells after 5 to 7 days. The class given is functional, cell-based, U-87MG ATCC. As to conditions: U-87 MG. Put shortly: as §1
For data set [3], the system named is PANC-1. As to the kind of experiment: Effect on Ras signaling in human PANC1 cells assessed as inhibition of total Ras-GTP level at 50 uM after 24 hrs by immunoblot method. As to conditions: PANC-1, 24 h. The class given is functional. Put shortly: (§2)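 Cells were seeded at 1.5 × 10⁶ per 10-cm dish, grown 24 h, then exposed to 50 µM or 0.1% DMSO for 24 h. Lysates in Tris pH 7.6/MgCl2/NaCl/NP40/DTT buffer went through a GST-Raf-RBD pull-down, followed by immunoblots with pan-Ras or isoform-specific antibodies. Bands were detected by ECL and quantified by densitometry. Inhibition was calculated as control active-Ras % minus treated active-Ras % (mean ± SD).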

Data set [4] deals with PANC-1. As to the kind of experiment: Effect on Ras signaling in human PANC1 cells assessed as inhibition of KRas-GTP level at 50 uM after 24 hrs by immunoblot method. The class given is functional. As to conditions: PANC-1, 24 h. Summed up:
as §2

Data set [5] concerns PANC-1. Kind of data set: Effect on Ras signaling in human PANC1 cells assessed as inhibition of NRas-GTP level at 50 uM after 24 hrs by immunoblot method. The following applies: PANC-1, 24 h. The class given is functional. Summed up:
as §2
For orientation: In western blotting, separated proteins are transferred to a membrane and probed.

Data set [6] in a line: Effect on Ras signaling in human U87 cells assessed as inhibition of total Ras-GTP level at 50 uM after 24 hrs by immunoblot method. The class given is functional, cell-based. As to conditions: U-87MG ATCC. Summed up:
as §2

A short description of data set [7]: Effect on Ras signaling in human U87 cells assessed as inhibition of KRas-GTP level at 50 uM after 24 hrs by immunoblot method. The class given is functional, cell-based. As to conditions: U-87MG ATCC. Put shortly: as §2
The nature of data set [8]: Effect on Ras signaling in human U87 cells assessed as inhibition of NRas-GTP level at 50 uM after 24 hrs by immunoblot method. The following applies: U-87MG ATCC. The format is functional, cell-based. Put shortly:
as §2

The nature of data set [9]: Elimination half life in Sprague-Dawley rat at 40 mg/kg, po. The format is ADME, organism-based. Also noted: dose 40 mg/kg, route oral. The following applies: in vivo.
Data set [10] in a line: Cmax in Sprague-Dawley rat at 40 mg/kg, po. The format is ADME, organism-based. The following applies: in vivo. Also noted: dose 40 mg/kg, route oral.
Data set [11] in a line: AUC (0 to infinity) in Sprague-Dawley rat at 40 mg/kg, po. Also noted: time infinity, dose 40 mg/kg, route oral. As to conditions: plasma. The class given is ADME, organism-based.
The test system of a further data set is U-87MG ATCC. Kind of data set: Antitumor activity against human U87 cells xenografted CD1-Nu mouse at 100 mg/kg, po twice daily assessed as increase tumor volume after 9 days. The class given is functional, organism-based. Also noted: dose 100 mg/kg. Put shortly:
(§3)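 Nude mice under ketamine/xylazine received 5 × 10⁵ U87 cells into the striatum (1 µL/min for 5 min). Gd-DTPA contrast MRI on day 4 confirmed tumors and mice were grouped by size. From day 5 they received 100 mg/kg orally twice a day in corn oil, or vehicle. Tumor volumes were read from T1-weighted follow-up MRI. Normalized growth was taken as (follow-up volume − initial volume)/initial volume (n = 7, Mann-Whitney).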
On the technique in general: In xenograft studies the graft and the host belong to different species.

Data set [12] is described as follows: Effect on Ras signaling in human U87 cells assessed as decrease in phospho-ERK level at 50 uM after 24 hrs by immunoblot method. The format is functional, cell-based. The following applies: U-87MG ATCC. Put shortly:
(§4)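 Cells were seeded at 1.5 × 10⁶ per 10-cm dish, grown overnight in 10% FCS, then treated with 50 µM or 0.1% DMSO for 24 h. Lysates in Tris pH 7.6/MgCl2/NaCl/NP40/DTT buffer were immunoblotted for phospho-ERK1/2 and phospho-Akt, with β-tubulin as loading reference. Detection was by ECL.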

The nature of data set [13]: Effect on Ras signaling in human U87 cells assessed as decrease in phospho-AKT level at 50 uM after 24 hrs by immunoblot method. The format is functional, cell-based. The following applies: U-87MG ATCC. Put shortly: as §4
Data set [14] has as its system PANC-1. Kind of data set: Effect on Ras signaling in human PANC1 cells assessed as decrease in phospho-ERK level at 50 uM after 24 hrs by immunoblot method. The class given is functional, cell-based. Put shortly:
as §4

The test system of data set [15] is PANC-1. As to the kind of experiment: Effect on Ras signaling in human PANC1 cells assessed as decrease in phospho-AKT level at 50 uM after 24 hrs by immunoblot method. The class given is functional, cell-based. Summed up:
as §4

A short description of data set [16]: Elimination half life in Sprague-Dawley rat at 100 mg/kg, po. The format is ADME, organism-based. Also noted: dose 100 mg/kg, route oral. As to conditions: in vivo. Put shortly:
(§5)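 Male Sprague-Dawley rats (275-285 g) given a single oral dose of 100 mg/kg in corn oil. Arterial blood was taken under anesthesia at 10-330 min (4 animals per time point). Plasma was protein-precipitated with acetonitrile, propranolol served as internal standard, and samples were run on isocratic C18 LC-MS/MS (calibration 1-2500 ng/mL). Parameters came from a noncompartmental fit of the mean concentration-time data.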

A short description of data set [17]: Cmax in Sprague-Dawley rat at 100 mg/kg, po. The format is ADME, organism-based. Set-up: dose 100 mg/kg, route oral. As to conditions: in vivo. Summed up:
as §5

Data set [18] can be described thus: AUC (0 to infinity) in Sprague-Dawley rat at 100 mg/kg, po. The format is ADME, organism-based. Set-up: time infinity, dose 100 mg/kg, route oral. The following applies: plasma. Summed up: as §5
The nature of data set [19]: Antitumor activity against human U87 cells xenografted CD1-Nu mouse at 100 mg/kg, po twice daily assessed as inhibition of tumor growth after 4 days. The class given is functional, U-87MG ATCC. As to conditions: U-87 MG, 96 h. Summed up: as §3
The nature of data set [20]: Antitumor activity against human U87 cells xenografted CD1-Nu mouse at 100 mg/kg, po twice daily assessed as inhibition of tumor growth after 9 days. The format is functional, U-87MG ATCC. As to conditions: U-87 MG, 216 h. Put shortly:
as §3

Data set [21] has as its system PANC-1. Kind of data set: Antitumor activity against human PANC1 cells xenografted CD1-Nu mouse at 100 mg/kg, po daily assessed as decrease in tumor weight after 18 days.
A short description of data set [22]: Effect on Ras signaling in human U87 cells assessed as inhibition of HRas-GTP level at 50 uM after 24 hrs by immunoblot method. The format is functional, cell-based. As to conditions: U-87MG ATCC. Summed up:
as §2

Activity calls are given as the source filed them. No cut-off for these calls is given here.

Consider `CNC(=O)c1ccccc1SC/C=C(\C)CC/C=C(\C)CCC=C(C)C`, for which the figures for the IC50 (in the data set with PANC-1 [1]; in data set [2]) were 10 µM and 18 µM, respectively. Further, the values for the inhibition at 50 µM in the data set with PANC-1 [3], in the data set with PANC-1 [4] and in the data set with PANC-1 [5] were 39.7%, 52% and 18.8%, respectively. For the same compound, the inhibition (usually the change of the read-out against control, counted positive when it falls) in data set [6] is 34.7%; in data set [7], 32.6%; in data set [8], 22.5%.
Consider `CC(C)=CCC/C(C)=C/CC/C(C)=C/CSc1ccccc1C(=O)O` [SALIRASIB], for which the IC50 – broadly, the midpoint of a concentration-inhibition curve – worked out at 35 µM in the data set on PANC-1 [1] and 50 µM in data set [2]. In addition, in data set [9], the half-life – broadly, the time in which the quantity being followed falls by half – was 2.36 h. Moreover, the Cmax (commonly the peak of the concentration-time curve) in data set [10] came to 2160 ng/mL. Also, the AUC(0-inf) (in general, the area under the concentration-time curve extrapolated to infinity) in [11] is 6210 ng·h/mL.
With `CC(C)=CCC/C(C)=C/CC/C(C)=C/CSc1ccccc1C(N)=O`, the result (in the data set with U-87MG ATCC; in [12]; in [13]; in the data set with PANC-1 [21]) was Active. Further, the IC50 amounted to 20 µM in the data set with PANC-1 [1] and 10 µM in data set [2]. Further, the inhibition at 50 µM in the data set on PANC-1 [3] is 37.4%; in the data set with PANC-1 [4] it was 56%; with PANC-1 [5], 8.6%. For the same compound, the inhibition in data set [6] worked out at 33%; in data set [7], 50.8%; in data set [8] it was 37.3%. For the same compound, the result with PANC-1 [14] and with PANC-1 [15] was inactive. The same compound registered a half-life in data set [16] of 5.23 h. This compound also returned a Cmax in [17] of 371 ng/mL. In [18], this compound gave an AUC(0-inf) of 1810 ng·h/mL. Besides, the results for the inhibition in vivo at 100 mg/kg in data set [19] and in [20] were 80% and 50%, respectively.
Consider `CC(C)=CCC/C(C)=C/CC/C(C)=C/CSc1ccccc1C(=O)OC(C)C`, for which the 50% inhibitory concentration (IC50) in the data set with PANC-1 [1] amounted to 70 µM; in data set [2], 52 µM.
As to `COC(=O)c1ccccc1SC/C=C(\C)CC/C=C(\C)CCC=C(C)C`, the IC50 in the data set on PANC-1 [1] amounted to 30 µM; in data set [2], 10 µM. The inhibition at 50 µM in the data set with PANC-1 [3] is 5.3%; in the data set on PANC-1 [4], 11.9%. Besides, the figures for the inhibition in data set [7] and in [8] were 23.8% and 18.7%, respectively.
Take `CC(C)=CCC/C(C)=C/CC/C(C)=C/CSc1ccccc1C(=O)N(C)C`: the IC50 in the data set on PANC-1 [1] was found to be 22 µM; in data set [2], 20 µM. The results for the inhibition at 50 µM in the data set on PANC-1 [3], in the data set on PANC-1 [4] and in the data set on PANC-1 [5] were 38.6%, 48% and 13.6%, respectively. In addition, the inhibition in data set [6] was found to be 45.4%; in [7], 28%; in data set [8], 41%; in [22], 14%.
As for `CC(C)=CCC/C(C)=C/CC/C(C)=C/CSc1ccccc1C(=O)OCc1ccccc1`, the results for the IC50 (with PANC-1 [1]; in [2]) were 95 µM and 30 µM, respectively.
As to `COCOC(=O)c1ccccc1SC/C=C(\C)CC/C=C(\C)CCC=C(C)C`, the concentration for half-maximal inhibition (IC50) in the data set with PANC-1 [1] was 12 µM; in data set [2], 10 µM. For the same compound, the inhibition at 50 µM stood at 2.6% in the data set with PANC-1 [3] and 19.9% with PANC-1 [4]. For the same compound, the inhibition in [7] was 4.8%; in data set [8], 5.1%.

Source of the values: ChEMBL document CHEMBL1139354, “New derivatives of farnesylthiosalicylic acid (salirasib) for cancer treatment: farnesylthiosalicylamide inhibits tumor growth in nude mice models” (J Med Chem, 2009).
